{"data": "Results collected from several papers", "DPP4": "Dipeptidyl peptidase 4 (DPP4, Homo sapiens, UniProt P27487)", "CYP2C9": "Cytochrome P450 2C9 (CYP2C9, Homo sapiens, UniProt P11712)", "SLC22A13": "SLC22A13 (Homo sapiens, UniProt Q9Y226)", "note": "Each line is one published result; the experiments were not run side by side. pIC50: −log10 of the molar value."}
{"Structure (SMILES)": "CC1(CN)CCN(c2cnc3c(Sc4ccncc4Cl)n[nH]c3n2)CC1", "target": "Tyrosine-protein phosphatase non-receptor type 6 (PTPN6, Homo sapiens, UniProt P29350)", "assay": "enzyme activity, inhibitor", "pIC50": "< 4.00"}
{"Structure (SMILES)": "CCCCNC(=O)N[C@H]1CSCc2cc(CSCCNC(=O)CN3CCN(CC(=O)O)CCN(CC(=O)O)CC3)cc(c2)CSC[C@@H](C(=O)O)NC(=O)[C@H](Cc2ccccc2)NC(=O)[C@H](CCC(N)=O)NC(=O)[C@H]([C@@H](C)O)NC(=O)[C@@H]2CCCN2C(=O)[C@@H]2CCCN2C1=O", "target": "Prolyl endopeptidase FAP (FAP, Homo sapiens, UniProt Q12884)", "assay": "ligand displacement, radioligand", "pIC50": 7.50}
{"Structure (SMILES)": "Cn1c(=O)cc(N2CCC(N)CC2)n(Cc2nc3ccc(Br)cc3c(=O)n2-c2ccc(F)cc2)c1=O", "target": "DPP4", "assay": "enzyme activity, inhibitor", "pIC50": 4.35}
{"Structure (SMILES)": "N#C[C@@]12C[C@@H]1[C@@H](n1cnc3c(N[C@@H](C4CCC4)C4CC4)nc(I)nc31)[C@H](O)[C@@H]2O", "target": "CYP2C9", "assay": "enzyme activity, inhibitor", "pIC50": 5.06}
{"Structure (SMILES)": "CN(C)c1ncnc2c1ncn2[C@@H]1O[C@H](CCl)[C@@H](NC(=O)[C@@H](CSC(c2ccccc2)c2ccccc2)NC(=O)OC(C)(C)C)[C@H]1O", "target": "Aminopeptidase N (ANPEP, Homo sapiens, UniProt P15144)", "assay": "enzyme activity, inhibitor, fluorescence", "pIC50": "< 4.00"}
{"Structure (SMILES)": "Cn1c(=O)cc(N2CCC(N)CC2)n(Cc2nc3ccccc3c(=O)n2-c2ccccc2)c1=O", "target": "DPP4", "assay": "enzyme activity, inhibitor", "pIC50": "< 4.00"}
{"Structure (SMILES)": "Nc1ncnc2c1ncn2[C@@H]1O[C@H](CO)[C@@H](O)[C@H]1O", "target": "SLC22A13", "assay": "transporter uptake, inhibitor, radiometric", "setting": "oocytes", "pIC50": "< 2.30"}
{"Structure (SMILES)": "CC[C@@](N)(c1cnc(C(F)(F)F)c(Cl)c1)c1c2ncn(C3CC3)c(=O)c2nn1C", "target": "Cytochrome P450 2C8 (CYP2C8, Homo sapiens, UniProt P10632)", "assay": "enzyme activity, inhibitor", "system": "human, liver microsomes", "setting": "pH 7.4", "pIC50": "< 4.70"}
{"Structure (SMILES)": "CC(=O)N[C@H]1Cc2ccc(cc2)OC/C=C/C[C@@H](C(=O)N[C@@H](CCCNC(=N)N)C(=O)c2nc3ccccc3s2)NC(=O)[C@H](CC(C)C)NC1=O", "target": "Hepatocyte growth factor activator serine protease (Homo sapiens, UniProt Q04756)", "assay": "enzyme activity, inhibitor, fluorescence", "setting": "with preincubation", "pIC50": 7.28}
{"Structure (SMILES)": "Cn1c(=O)cc(N2CCC(N)CC2)n(Cc2nc3ccccc3c(=O)n2-c2ccc(F)cc2)c1=O", "target": "DPP4", "assay": "enzyme activity, inhibitor", "pIC50": 4.20}
{"Structure (SMILES)": "COc1cc(O)c2c(c1)C(=O)c1cc(C)cc(O)c1C2=O", "target": "CYP2C9", "assay": "enzyme activity, inhibitor", "system": "human, liver microsomes", "setting": "pH 7.4", "pIC50": 5.13}
{"Structure (SMILES)": "Cc1ccc(-n2c(Cn3c(N4CCC(N)CC4)cc(=O)n(C)c3=O)nc3ccccc3c2=O)cc1", "target": "DPP4", "assay": "enzyme activity, inhibitor", "pIC50": "< 4.00"}
{"Structure (SMILES)": "Cn1c(=O)c2c(ncn2C)n(C)c1=O", "target": "SLC22A13", "assay": "transporter uptake, inhibitor, radiometric", "setting": "oocytes", "pIC50": "< 2.70"}
{"Structure (SMILES)": "Cn1c(=O)cc(N2CCC(N)CC2)n(Cc2nc3ccccc3c(=O)n2-c2cccc(C(F)(F)F)c2)c1=O", "target": "DPP4", "assay": "enzyme activity, inhibitor", "pIC50": 4.24}
{"Structure (SMILES)": "Cn1nc2c(=O)n(C3CC3)ccc2c1[C@](O)(c1cnc(C(F)(F)F)c(Cl)c1)C(F)(F)F", "target": "CYP2C9", "assay": "enzyme activity, inhibitor", "system": "human, liver microsomes", "setting": "pH 7.4", "pIC50": "< 4.70"}
